Laboratory results: article PMC4390068 (Medicinal chemistry research : an international journal for …, 2014)
“Also recorded” adds a separate entry of the source. Read-outs that look alike come from different tables or passages of the source.

Experiments:
[1] = test system: LPS-activated BV-2 microglial cells; assay: NO; assay type: cell-based, murine; conditions: for IC50: read-out: LPS-NO2 IC50
[2] = Cell viability by resazurin; assay type: cell-based; conditions: mouse
[3] = test system: iNOS protein expression in LPS-activated BV-2 microglial cells; assay: Inducible NOS protein expression by immunohistochemistry; assay type: cell-based, murine; conditions: LPS-activated BV-2 cells; 4.4 and 8.9 µM chalcone (1)
Procedure, shortened: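 LPS (E. coli O111:B4, 1 µg/ml, 24 h) activated BV-2 cells at 0.5 × 10^6 cells/ml in phenol-red-free DMEM with 5 % FBS and 3 mM L-glutamine. Test compound came from DMSO stock diluted in HBSS + 5 mM HEPES pH 7.4, with final DMSO <0.5 %. Cells were fixed (4 % paraformaldehyde), permeabilised (0.1 % Triton X-100/PBS) and given rabbit N-terminal anti-iNOS, then Alexa Fluor 488 anti-rabbit (each 2 h, 37 °C), with propidium iodide counterstain and confocal imaging. Dexamethasone 1 µM served as comparator.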

[4] = test system: LPS-stimulated BV-2 microglia cells; assay: Inflammatory cytokines Multi-Analyte ELISArray MEM-004A; assay type: cell-based, murine; conditions: LPS-activated BV-2 cells, 24 h supernatant
Procedure, shortened: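 BV-2 cells were activated with E. coli O111:B4 LPS (1 µg/ml) plus test compound (final DMSO <0.5 %). Supernatants taken at 24 h were stored at −20 °C, then incubated with capture antibodies and mixed antigen standards (2 h, RT), biotinylated detection antibodies (1 h, RT), avidin–HRP (30 min) and development reagent. Absorbance was read at 450 nm, corrected at 570 nm. Results are % of LPS controls, mean ± STD, n = 2, Student's t test.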

For COc1cc(/C=C/C(=O)c2ccc(OC)c(OC)c2O)cc(OC)c1OC [Compound 1, 2′-hydroxy-3,4,5,3′,4′-pentamethoxychalcone], the “NO inhibition / anti-inflammatory effect (in words)” value ([1]; BV-2 cells, LPS 1 µg/ml) was “complete inhibition of NO”, the CC50 ([2]; BV-2 microglial cells) was 18.3 µM and the iNOS protein expression [3] was “reducing iNOS protein expression; also recorded: reduction of iNOS protein”. The “IL-1α production and release” value [4] was “attenuated”, the “IL-6 production and release” value [4] was “attenuated” and the “IL-10 production and release” value [4] was “attenuated”.

For COc1cc(/C=C/C(=O)c2ccccc2O)cc(OC)c1OC [Compound 2, 2′-hydroxy-3,4,5-trimethoxychalcone], the IC50 ([1]; BV-2 cells, LPS 1 µg/ml, 24 h, regression of min. 5 concentrations below 40 µM, n = 4) was 2.2 µM.

With C[C@@H]1C[C@H]2[C@@H]3CCC4=CC(=O)C=C[C@]4(C)[C@@]3(F)[C@@H](O)C[C@]2(C)[C@@]1(O)C(=O)CO [Dexamethasone, reference compound] the CC50 [2] was > 50 µM.

Work on CC(=N)NCCCC[C@H](N)C(=O)O [L-NIL, L-N6-(1-iminoethyl)lysine, reference compound] yielded an IC50 ([1]; Mus musculus, BV-2, 24 h) of 3.1 µM.
